Assay results pooled from the literature.
Protocols differ between the studies behind these lines.
Target: Activin receptor type-1-like (ACVRL1, Homo sapiens, UniProt P37023)

| SMILES | test | conditions | remaining binding [%] |
| --- | --- | --- | --- |
| COc1ccnn2ncc(-c3ccnc(N(C)C)n3)c12 | binding | 1 µM | 100 |
| Cc1cnc(Nc2ccc(C(=O)N3CCC(N4CCCC4)CC3)cc2)nc1-c1cc2ccccc2s1 | binding, competition with immobilised ligand | 1 µM | 100 |
| N[C@@H]1CCN(c2nccc(-c3cnn4ncccc34)n2)C1 | binding | 1 µM | 100 |
| CCOCCn1cc(C(=O)Nc2ccc(-n3nc(-c4cccnc4)cc3C(F)(F)F)cn2)ccc1=O | cell-free assay, competition with immobilised ligand | 1 µM | 100 |
| Nc1ncc2c(n1)-c1c([nH]c3ccc(C#CC4CC4)cc13)CCCC2 | binding, competition with immobilised ligand | 1 µM | 100 |
| c1cnn2ncc(-c3ccnc(N4CCC45COC5)n3)c2c1 | binding | 1 µM | 100 |
| Cc1c[nH]c2nccc(Oc3c(F)cc(Nc4cc(Cl)nc(N)n4)cc3F)c12 | cell-free assay, competition with immobilised ligand | 0.1 µM | 100 |
| CN(C)c1ncc(F)c(-c2cnn3ncccc23)n1 | binding | 1 µM | 100 |
| CS(=O)(=O)c1cc(C2(NC(=O)c3cncc4c3cnn4-c3ccc(F)cc3)CC2)ccn1 | cell-free assay, competition with immobilised ligand | 1 µM | 100 |
| CN(c1nccc(-c2cnn3ncccc23)n1)C1CC1 | binding | 1 µM | 76 |
| CNC(=O)[C@@H]1CC[C@@H](n2c(-c3ccc4cnccc4c3)nc3ccc(C(=O)NCc4cccc(C(N)=O)c4)cc32)C1 | binding, competition with immobilised ligand | 1 µM | 68 |
| O=C(NCC1CCOCC1)c1n[nH]cc1NC(=O)c1c(F)cccc1F | binding, competition with immobilised ligand | 1 µM | 94 |
| O=C(c1ccc(Nc2ncc(Cl)c(-c3ccc(Cl)s3)n2)cc1)N1CCC(N2CCCC2)CC1 | binding, competition with immobilised ligand | 1 µM | 100 |
| c1cncc(-c2cccc(Nc3nccc(NC4CCCCC4)n3)c2)c1 | binding, competition with immobilised ligand | 10 µM | 52 |
| CC1=C(C#N)C(c2ccc3c(c2)c(NC(=O)c2ccccc2C)nn3C)C(C#N)=C(C)N1 | binding, competition with immobilised ligand | 1 µM | 97 |
| CCN1CCN(Cc2ccc(C(=O)Nc3ccc(C)c(Oc4ccc5c(c4)CC(=O)N5)c3)cc2C(F)(F)F)CC1 | binding, competition with immobilised ligand | 1 µM | 100 |
| CN(C)CC#Cc1ccc(OCCCc2sc(N3CCc4cccc(C(=O)Nc5nc6ccccc6s5)c4C3)nc2C(=O)O)c(F)c1 | binding, competition with immobilised ligand | 1 µM | 82 |
| O=C(c1ccc(Nc2ncc(Cl)c(-c3cc4ccccc4s3)n2)cc1)N1CCC(N2CCCC2)CC1 | binding, competition with immobilised ligand | 1 µM | 100 |
| CN(CCCC(F)(F)F)c1nccc(-c2cnn3ncccc23)n1 | binding | 1 µM | 68 |
| Cc1cc(C)c(-n2ccn3nc(-c4cccnc4)cc23)cc1NC(=O)c1cc(C#N)cc(S(F)(F)(F)(F)F)c1 | binding, competition with immobilised ligand | 0.1 µM | 78.9 |
| C[C@@H]1CCN(c2nccc(-c3cnn4ncccc34)n2)C1 | binding | 1 µM | 100 |
| NS(=O)(=O)c1cc(NC(=O)C2(c3ccccc3Cl)CC2)ccc1Oc1cccc(Cl)c1 | binding, competition with immobilised ligand | 1 µM | 45 |
